Columns and labels:
[1] = molecular target: Serotonin 2 (5-HT2) receptor (Homo sapiens, UniProt P41595+P28223+P28335); assay: Binding affinity towards 5-hydroxytryptamine 2 receptor expressed in CHO cell membranes using [3H]ketanserin (60 Ci/mmol, 1 nM)
Summary of the method: (§1)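 Competition binding on membranes from CHO cells expressing a cloned mammalian 5-HT2 receptor, with [3H]ketanserin (60 Ci/mmol, 1 nM). Ten drug concentrations run in duplicate. IC50 from a nonlinear single-site fit, converted to Ki by Cheng–Prusoff. Ki reported in nM ± SEM.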

[2] = molecular target: T1, Adrenergic receptor alpha-1 (Rattus norvegicus, UniProt P15823+P23944+P43140); assay: Binding affinity towards Alpha-1 adrenergic receptor from rat whole brain using [3H]prazosin (18.1 Ci/mmol,0.9nanoM)as radioligand
T1 sequence (P15823 whole entry): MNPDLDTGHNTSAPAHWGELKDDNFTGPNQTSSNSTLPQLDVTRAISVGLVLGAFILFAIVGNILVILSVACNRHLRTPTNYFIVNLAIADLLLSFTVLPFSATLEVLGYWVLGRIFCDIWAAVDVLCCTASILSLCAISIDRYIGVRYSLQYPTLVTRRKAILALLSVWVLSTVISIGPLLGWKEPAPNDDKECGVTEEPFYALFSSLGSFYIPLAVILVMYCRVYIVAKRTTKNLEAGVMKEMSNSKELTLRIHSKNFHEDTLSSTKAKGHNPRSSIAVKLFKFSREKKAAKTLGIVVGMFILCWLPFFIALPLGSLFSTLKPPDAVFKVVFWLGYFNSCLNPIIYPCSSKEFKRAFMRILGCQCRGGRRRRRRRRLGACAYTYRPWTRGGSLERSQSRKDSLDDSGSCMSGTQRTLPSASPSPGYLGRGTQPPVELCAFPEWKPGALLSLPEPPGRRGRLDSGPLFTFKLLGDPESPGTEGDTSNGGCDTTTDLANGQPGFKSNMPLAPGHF
T1 sequence (P23944 whole entry): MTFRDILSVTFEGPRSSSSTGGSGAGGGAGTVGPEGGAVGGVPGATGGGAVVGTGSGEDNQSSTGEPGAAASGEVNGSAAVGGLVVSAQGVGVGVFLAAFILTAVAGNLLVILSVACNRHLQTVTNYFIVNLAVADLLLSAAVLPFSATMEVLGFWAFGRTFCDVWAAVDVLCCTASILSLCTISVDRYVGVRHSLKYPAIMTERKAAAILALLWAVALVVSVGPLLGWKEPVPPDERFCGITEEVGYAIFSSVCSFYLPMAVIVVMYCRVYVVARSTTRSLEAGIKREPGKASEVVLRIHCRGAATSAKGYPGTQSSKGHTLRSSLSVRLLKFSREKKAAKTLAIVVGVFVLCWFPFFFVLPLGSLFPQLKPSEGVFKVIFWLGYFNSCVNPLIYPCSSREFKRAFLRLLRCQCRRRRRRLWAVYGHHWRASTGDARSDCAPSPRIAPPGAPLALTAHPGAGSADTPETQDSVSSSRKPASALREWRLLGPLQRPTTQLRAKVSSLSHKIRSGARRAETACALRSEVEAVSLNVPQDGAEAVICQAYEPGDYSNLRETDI
T1 sequence (P43140 whole entry): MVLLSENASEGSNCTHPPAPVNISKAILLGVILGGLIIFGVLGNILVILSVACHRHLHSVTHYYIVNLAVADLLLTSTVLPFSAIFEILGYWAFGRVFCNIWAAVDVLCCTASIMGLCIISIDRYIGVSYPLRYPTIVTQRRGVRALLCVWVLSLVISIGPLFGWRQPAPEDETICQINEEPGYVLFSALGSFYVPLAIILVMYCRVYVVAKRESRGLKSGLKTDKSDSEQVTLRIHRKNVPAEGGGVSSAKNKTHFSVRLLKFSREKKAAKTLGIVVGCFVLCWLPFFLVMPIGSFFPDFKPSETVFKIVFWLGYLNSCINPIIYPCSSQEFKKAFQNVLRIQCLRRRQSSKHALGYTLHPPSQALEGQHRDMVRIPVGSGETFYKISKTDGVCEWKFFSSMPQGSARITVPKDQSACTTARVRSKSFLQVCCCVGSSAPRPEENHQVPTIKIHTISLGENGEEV
Summary of the method: (§2)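 Rat whole-brain membranes displaced by test drug from [3H]prazosin (18.1 Ci/mmol, 0.9 nM). Ten concentrations in duplicate. IC50 by nonlinear single-site fit, then Ki via Cheng–Prusoff. Ki given in nM ± SEM.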

D(2) dopamine receptor [3] = molecular target: T2, D(2) dopamine receptor (Homo sapiens, UniProt P14416); assay: Binding affinity towards Dopamine receptor D2 from mammalian clones expressed in CHO cell membranes using 2 (86.1 Ci/mmol,1.7nanoM)as radioligand
T2 sequence (P14416 whole entry): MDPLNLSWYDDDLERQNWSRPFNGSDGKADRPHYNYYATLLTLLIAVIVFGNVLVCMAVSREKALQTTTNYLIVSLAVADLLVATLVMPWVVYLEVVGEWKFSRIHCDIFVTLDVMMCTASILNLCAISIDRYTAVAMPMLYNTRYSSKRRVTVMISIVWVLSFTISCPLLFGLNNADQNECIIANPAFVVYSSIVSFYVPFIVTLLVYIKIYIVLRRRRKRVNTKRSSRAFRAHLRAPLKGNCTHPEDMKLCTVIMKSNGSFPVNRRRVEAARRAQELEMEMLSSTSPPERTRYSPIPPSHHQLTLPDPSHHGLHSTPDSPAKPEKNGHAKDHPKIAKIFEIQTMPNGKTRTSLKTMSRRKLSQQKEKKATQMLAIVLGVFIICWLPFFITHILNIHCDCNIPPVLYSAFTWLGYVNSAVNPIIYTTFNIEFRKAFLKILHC
Summary of the method: (§3)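 Cloned mammalian D2 receptor in CHO cell membranes, radioligand [3H]U-86170 (86.1 Ci/mmol, 1.7 nM). Competition over ten drug concentrations in duplicate. IC50 from a single-site nonlinear fit, with Ki by Cheng–Prusoff. Values in nM ± SEM.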

[4] = molecular target: T3, 5-hydroxytryptamine receptor 1A (Homo sapiens, UniProt P08908); assay: Displacement of [3H]8-OH-DPAT from 5-hydroxytryptamine 1A receptor expressed in CHO cell membranes
T3 sequence (P08908 whole entry): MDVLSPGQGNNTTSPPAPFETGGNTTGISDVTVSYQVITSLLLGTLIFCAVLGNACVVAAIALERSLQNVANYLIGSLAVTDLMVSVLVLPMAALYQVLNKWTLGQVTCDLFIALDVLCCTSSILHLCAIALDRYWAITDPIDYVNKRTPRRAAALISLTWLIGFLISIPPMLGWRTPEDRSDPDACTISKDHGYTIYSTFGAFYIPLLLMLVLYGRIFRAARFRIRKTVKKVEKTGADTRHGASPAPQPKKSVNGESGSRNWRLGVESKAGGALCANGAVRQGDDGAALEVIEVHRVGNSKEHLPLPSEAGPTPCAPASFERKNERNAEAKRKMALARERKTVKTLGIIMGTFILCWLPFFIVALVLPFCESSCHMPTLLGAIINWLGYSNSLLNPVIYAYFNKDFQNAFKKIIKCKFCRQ
Summary of the method: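 [3H]8-OH-DPAT (164.5 Ci/mmol, 1 nM) competition on CHO membranes expressing a cloned mammalian 5-HT1A receptor. Ten drug concentrations in duplicate. IC50 from a nonlinear single-site fit, converted to Ki with Cheng–Prusoff. Ki in nM ± SEM.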

Mus musculus [5] = assay: Result of hypothermia assay carried in Charles river CF-1 male mice at a dose of 17.3 mg/kg (s.c. administration); type: functional
Summary of the method: (§4)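 Male CF-1 mice (18–22 g), four per dose, individually caged. Rectal temperature (°F) taken before and 20 min after a 0.1 mL sc injection. A fall of 2 °F or more counted as a positive hypothermic response. Doses started at 30 mg/kg and were lowered by half-log steps.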

Mus musculus [6] = assay: Result of hypothermia assay carried in Charles river CF-1 male mice at a dose of 1.7 mg/kg (oral administration); type: functional
Summary of the method: (§5)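 CF-1 male mice (18–22 g), four per dose, caged individually. Rectal temperature (°F) taken before dosing and 20 min after. A drop of 2 °F or more counted as positive. Doses started at 30 mg/kg and fell by half-log steps until 0/4 mice responded. Route: sc, 0.1 mL; po, 0.2 mL by oral syringe. ED50 by Spearman-Kärber.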

Mus musculus [7] = assay: Result of hypothermia assay carried in Charles river CF-1 male mice at a dose of 1.3 mg/kg (s.c. administration); type: functional; summary of the method: as §5
D(2) dopamine receptor [8] = molecular target: T2, D(2) dopamine receptor; assay: Compound was evaluated for the binding affinity towards Dopamine receptor D2 from mammalian clones expressed in CHO cell membranes using 2 (86.1 Ci/mmol,1.7nanoM)as radioligand; summary of the method: as §3
Mus musculus [9] = assay: Result of hypothermia assay carried in Charles river CF-1 male mice at a dose of 0.01 mg/kg (s.c. administration); type: functional; summary of the method: as §4
Mus musculus [10] = assay: Result of hypothermia assay carried in Charles river CF-1 male mice at a dose of 30 mg/kg (s.c. administration); type: functional; summary of the method: as §4
[11] = molecular target: T1, Adrenergic receptor alpha-1; assay: Compound was evaluated for the binding affinity towards Alpha-1 adrenergic receptor from rat whole brain using [3H]prazosin as radioligand; summary of the method: as §2
D(2) dopamine receptor [12] = molecular target: T2, D(2) dopamine receptor; assay: Compound was evaluated for the binding affinity towards Dopamine receptor D2 from mammalian clones expressed in CHO cell membranes using [3H]U-86170 as radioligand; summary of the method: as §3
[13] = Compound was evaluated for the binding affinity towards 5-hydroxytryptamine 2 receptor from mammalian clones expressed in CHO cell membranes using [3H]-ketanserin as radioligand; summary of the method: as §1

Structure (SMILES)	Ki [1]	Ki [2]	Ki (D(2) dopamine receptor [3])	Ki [4]	other results
O=C1NCN(c2ccccc2)C12CCN(CC1COc3ccc4[nH]c(CO)cc4c3O1)CC2 (stereo unspecified)	> 1722 nM	8.8 nM	2 nM	0.6 nM	
COC(=O)c1cc2c3c(ccc2[nH]1)OCC(CN1CCC(Nc2ccccc2)(C(N)=O)CC1)O3 (stereo unspecified)	171 nM	19.8 nM	> 388 nM	22 nM	
O=C(OCc1ccccc1)c1cc2c3c(ccc2[nH]1)OCC(CN1CCC2(CC1)C(=O)NCN2c1ccccc1)O3 (stereo unspecified)	143 nM	30.4 nM	5.8 nM	1 nM	Temperature decrease (Mus musculus [5]): 5.6 degrees F
COC(=O)c1cc2c3c(ccc2[nH]1)OCC(CNCCCc1ccccc1)O3 (stereo unspecified)	38.7 nM	0.6 nM	15.9 nM	0.2 nM	Temperature decrease (Mus musculus [6]): 8.8 degrees F; Temperature decrease (Mus musculus [7]): 13.6 degrees F
NC(=O)c1cc2c3c(ccc2[nH]1)OCC(CN1CCC2(CC1)C(=O)NCN2c1ccccc1)O3 (stereo unspecified)	> 1722 nM	29.4 nM	1.8 nM	0.3 nM	
CCCCOC(=O)c1cc2c3c(ccc2[nH]1)OCC(CN1CCC2(CC1)C(=O)NCN2c1ccccc1)O3 (stereo unspecified)	92.6 nM	39.6 nM	5.7 nM	3 nM	
O=C(O)c1cc2c3c(ccc2[nH]1)OCC(CN1CCC2(CC1)C(=O)NCN2c1ccccc1)O3 (stereo unspecified)	> 1722 nM	> 862 nM	58 nM	17.8 nM	Temperature decrease (Mus musculus [5]): 3.6 degrees F
O=C1NCN(c2ccccc2)C12CCN(CC1COc3ccc4[nH]ccc4c3O1)CC2 (stereo unspecified)				0.4 nM	Ki (D(2) dopamine receptor [8]): 0.2 nM
COC(=O)c1cc2c3c(ccc2[nH]1)OCC(CN1CCC(n2c(O)nc4ccccc42)CC1)O3 (stereo unspecified)	31.6 nM	1.8 nM	6.7 nM	0.6 nM	
CCOC(=O)C1CCN(CC2COc3ccc4[nH]c(C(=O)OC)cc4c3O2)CC1 (stereo unspecified)	170 nM	12.3 nM	255 nM	1.2 nM	
N#Cc1cc2c3c(ccc2[nH]1)OCC(CN1CCC2(CC1)C(=O)NCN2c1ccccc1)O3 (stereo unspecified)	281 nM	6 nM	1.5 nM	0.5 nM	Temperature decrease (Mus musculus [9]): 13 degrees F
COC(=O)c1cc2c3c(ccc2[nH]1)OCC(CN1CCC2(CC1)C(=O)NCN2c1ccccc1)O3 (stereo unspecified)				0.9 nM	Temperature decrease (Mus musculus [10]): 3.2 degrees F; Ki [11]: 11.4 nM; Ki (D(2) dopamine receptor [12]): 3.1 nM; Ki [13]: 640 nM
O=C(NCCCc1ccccc1)c1cc2c3c(ccc2[nH]1)OCC(CNCCCc1ccccc1)O3 (stereo unspecified)	27.6 nM	11.4 nM	41 nM	1.6 nM	
